An excerpt weighted towards active compounds, which were near 3% of everything screened.
DSG3 Ab inh: inhibitors of pemphigus antibody binding to human desmoglein-3. P32926. DSG3-coupled beads, scFv-anti-DSG3-GFP binding, flow cytometry; hits give low values. binding (percent of control), % at 10 µM. 310,000 tested, 0.48% active;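 active = binding more than 3 SD below its plate's average and above zero; inconclusive = below that plate limit but binding exactly zero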;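 note: hits lower antibody fragment binding to DSG3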
Myeloid diff MLP: promotes myeloid progenitor differentiation | calls only at 10 µM | AID 624256 | ER-HoxA9 myeloid progenitors, lysozyme-GFP differentiation, flow cytometry | 360,000 tested, 1% active;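 active = normalized GFP-positive differentiation at or above the plate's own cutoff, the solvent-only control mean plus 3 SD; inconclusive = no clear call, values can overlap the other calls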;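 note: cells exposed to compound for four days before flow analysis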
Exocytosis inh: lytic granule exocytosis inhibition; TALL-104 LAMP-1 surface exposure, flow cytometry; cells stimulated with thapsigargin and PMA; inhibition, % at 10 µM; 360,000 tested, 0.66% active;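 active = inhibition above about 55%, limit read from the data; inconclusive = no clear call, values can overlap the other calls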
SENP1 FRET inh: SENP1 (human) catalytic domain inhibition. 360,000 tested, 0.21% active. AID 624204. recombinant SENP1 catalytic domain, CyPet-SUMO1-YPet FRET cleavage. Q9P0U3. inhibition, % at 10 µM;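 active = inhibition at least 30% at 10 µM, raw YFP signal under a set limit, fluorescence ratio 0.5 to 1.5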;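 note: 0% = enzyme with DMSO and 100% = no enzyme wells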
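System: Recombinant human SENP1 catalytic domain, His6-tagged | Incubation: Enzyme reaction for 50 min at room temperature, dark | Medium: Tris pH 8 with BME, BSA, NP40 and catalase | Also added: 25 nM SUMO1 FRET substrate | Compound: 10 µM single point, 0.5% DMSO | Measured by: FRET fluorescence in CFP and YFP emission channels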
HNF4A DNA FP: change in binding of human HNF4 alpha to DNA; activity change, % at 10 µM; HNF4a-FITC DNA binding, fluorescence polarization, 1 h; 360,000 tested, 0.3% active; P41235; in the data active = activity change above about 30%, passing the limit was not always enough
Target sequence (P41235 whole entry, looked up): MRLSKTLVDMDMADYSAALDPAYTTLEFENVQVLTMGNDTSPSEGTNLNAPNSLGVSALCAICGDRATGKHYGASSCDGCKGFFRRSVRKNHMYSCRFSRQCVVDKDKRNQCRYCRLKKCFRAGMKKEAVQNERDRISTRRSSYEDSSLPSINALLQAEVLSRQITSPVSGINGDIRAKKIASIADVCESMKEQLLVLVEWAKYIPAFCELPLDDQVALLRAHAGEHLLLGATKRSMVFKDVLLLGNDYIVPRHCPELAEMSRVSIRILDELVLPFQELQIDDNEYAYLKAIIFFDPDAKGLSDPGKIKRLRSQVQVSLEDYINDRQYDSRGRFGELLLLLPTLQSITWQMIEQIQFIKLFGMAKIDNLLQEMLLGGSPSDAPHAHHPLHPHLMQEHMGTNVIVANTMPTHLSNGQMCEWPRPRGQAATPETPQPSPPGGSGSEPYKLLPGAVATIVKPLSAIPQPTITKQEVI
Cardio protect: protects H9c2 cardiomyocytes from peroxide injury | H2O2 injury protection, ATPLite, 2 h | protection from H2O2 cell death, % at 20 µM | 360,000 tested, 0.63% active;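 active = compounds giving at least 50% protection of heart cells from peroxide-induced death in the single-dose screen, raw or plate-pattern-corrected value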;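 note: 0% = DMSO wells with peroxide and 100% = DMSO wells without peroxide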
* = called active by the depositor; i = inactive; ? = inconclusive; nt = not tested or not shown; + = active, no number.

SMILES	DSG3 Ab inh	Myeloid diff MLP	Exocytosis inh	SENP1 FRET inh	HNF4A DNA FP	Cardio protect
Cc1nn(C)cc1C(C(=O)NC1CCCCC1)N(Cc1ccc(F)cc1)C(=O)c1cnccn1 (centres undefined)	53.7*	i	-1.2	-0.7	-2.7	10.3
COc1ccc(/C=N\NC(=O)c2ccc([N+](=O)[O-])c(C)c2)cc1COc1ccccc1C(N)=O	104.2	i	0.8	2.0	11.3	30.9
COc1ccc([C@H]2/C=C\CN(S(=O)(=O)/C=C/c3ccccc3)[C@@H](C)C(=O)N2Cc2ccc(F)cc2)cc1	105.4	+	11.1	-0.4	7.6	-5.5
O=C(CNC(=O)c1ccccc1)N/N=C/c1cc(Br)ccc1O	103.5	i	-9.8	-96.7	-2.8	58.6*
Cc1ccc(OCCCn2ccnc2)c(Br)c1	110.5	i	-8.1	0.1	1.5	-8.8
CCOC(=O)Cc1c(C)nc2c(-c3ccc(Cl)cc3)c[nH]n2c1=O	100.7	i	29.4	1.1	0.3	51.8*
CN(/N=C\c1ccc(O)c(O)c1)c1nc(-c2ccccc2)cc(-c2ccccc2)n1	54.1*	i	20.0	1.5	0.6	0.1
Cc1cc(C)cc(NC(=O)CCNS(=O)(=O)c2cc(Br)cnc2N)c1	104.0	i	-13.0	0.3	-2.0	-2.5
COc1ccc(/C=N/NC(=O)c2cccnc2)cc1CSc1nc2ccccc2s1	95.8	nt	10.8	-0.6	3.0	57.5*
Cc1ccccc1NC(=O)c1ccc(NC(=O)C2CC(=O)OC23CCCCC3)cc1 (centres undefined)	102.3	i	4.2	-0.3	-3.3	-5.0
Cn1cccc1/C=N/NC(=O)c1sc2ccccc2c1Cl	nt	i	-3.2	-26.4	2.4	13.1
Cc1ccccc1N1C(N)=NC(N)=NC1(C)C	114.9	+	29.3	nt	nt	nt
C=CCN1C(=O)/C(=C/c2cccs2)S/C1=N\S(=O)(=O)c1ccc(F)cc1	89.5	+	-2.0	-2.2	-0.1	-8.9
COc1ccc(OC)c(C(C)NC(C)=O)c1 (centres undefined)	88.5	+	0.6	-0.3	-1.4	4.4
Cc1nn(C(=O)c2cccnc2)c(C)c1Sc1ccc(Br)cc1	97.9	i	58.7*	-0.8	1.9	-19.9
CCOc1ccc(Nc2ncnc3c2cnn3-c2ccccc2)cc1	47.6*	i	-0.1	2.0	-2.6	-14.4
Cc1ccc2nc(-c3ccc(NC(=S)NCC(C)(C)CN(C)C)cc3)sc2c1	97.4	?	56.0*	-63.9	2.7	-18.1
NC(=O)C1CCN(c2nc(-c3ccc(Br)cc3)cs2)CC1	58.0*	i	1.2	2.9	3.0	-6.6
O=C(CS(=O)(=O)c1ccc(Cl)cc1)N1CCN(c2ccccc2)CC1	95.8	i	0.2	1.4	-2.6	-7.8
COc1cccc(/C=N/NC(=O)c2[nH]c(C)c(C(=O)N/N=C/c3cccc(OC)c3)c2C)c1	95.5	i	-8.0	2.9	-1.3	55.8*
CCCCOc1ccc(C(=O)NCC(=O)N(C)Cc2nc3ccccc3c(=O)[nH]2)cc1	109.6	i	0.4	1.8	-3.3	54.2*
NS(=O)(=O)c1ccc(CCNC(=O)c2ccncc2)cc1	nt	i	8.9	-1.7	3.6	6.1
COc1ccc(N(CC(=O)Nc2ccccc2C(F)(F)F)C2=NC3CS(=O)(=O)CC3S2)cc1 (centres undefined)	98.4	i	7.9	-0.9	0.1	11.5
CCN1C(=O)/C(=C/C=C2\C=CN(CC)c3ccccc32)SC1=S	91.0	i	10.9	-16.5	1.5	-12.6
Cc1ccc(NS(=O)(=O)c2cc([N+](=O)[O-])ccc2NNC(=S)Nc2cc(C)ccc2C)c(C)c1	103.4	i	-0.4	61.9*	13.7	-11.6
SMILES	DSG3 Ab inh	Myeloid diff MLP	Exocytosis inh	SENP1 FRET inh	HNF4A DNA FP	Cardio protect
O=C(CCc1nc2ccccc2c(=O)[nH]1)N1CCN(S(=O)(=O)c2cc(Cl)ccc2Cl)CC1	94.6	i	2.6	2.5	2.9	61.0*
CCCCCn1nc(C(=O)OCC(=O)c2c(N)n(C)c(=O)n(C)c2=O)c2ccccc2c1=O	nt	i	11.3	0.3	-1.4	65.6*
COc1ccc(NC(=O)c2cc(-c3ccccc3)nc3c2cnn3C(C)C)c(OC)c1	105.8	i	-8.2	2.1	3.0	9.0
O=C(COc1cccc2c1CCNC2=O)Nc1ccc(Cl)cc1	101.6	i	-1.9	1.4	0.1	63.5*
O=C(NNc1c2ccccc2nc2ccccc12)c1ccccc1O	86.3	i	107.8*	-91.1	4.4	14.4
CC1(C)C(=O)Nc2ccccc2N1C(=O)COC(=O)c1cccnc1	nt	i	-2.2	-0.2	-0.9	3.0
O=C(c1ccccn1)N1CCCC(N2CCN(c3ccc(F)cc3)CC2)C1 (centres undefined)	92.7	i	-1.7	0.0	-4.3	6.5
CCN1C(=O)/C(=C/c2nc3ccccc3c(=O)n2-c2ccccc2)c2ccccc21	104.1	nt	11.7	-0.5	-2.1	50.9*
CCOC(=O)CN1N=C(c2ccc(Cl)cc2)CCC1=O	66.5*	i	5.2	-1.1	-1.7	9.4
COc1ccc(CCN(C)c2ccc(S(=O)(=O)N3CCCC3)cc2[N+](=O)[O-])cc1OC	98.2	i	6.4	2.4	3.8	-4.8
COc1cc(Br)cc(C=Nc2cccc(C(F)(F)F)c2)c1O	107.8	i	-0.2	12.1	1.5	53.4*
CC1=C(C(=O)NC2CCCc3c2cnn3-c2cccc(C)c2C)OCCO1 (centres undefined)	107.2	i	-1.6	1.0	-0.1	-13.2
Cc1c(Cl)cccc1NC(=S)NCCc1ccc(F)cc1	107.2	i	83.8*	2.0	5.8	-13.4
C#CCSc1nnc(-c2ccc([N+](=O)[O-])cc2)o1	103.9	i	8.0	-7.8	-0.5	-3.2
c1ccc(Cc2cc[n+](Cc3ccccn3)cc2)cc1	110.8	+	1.7	0.7	1.1	-3.7
CCN(CC)CCNC(=O)CN1C(=O)CSc2ccc(S(=O)(=O)N3CCOCC3)cc21	96.5	i	-2.8	0.4	-3.9	3.1
CCNC(=S)Nc1ccc2c(c1)oc1ccccc12	105.8	i	59.4*	-0.4	-3.1	-4.9
Cc1ccc(C)c(N/N=C2\CCCNC2=O)c1	nt	i	-3.8	-4.6	1.8	-5.1
CN(C)C(CNC(=O)C1CCN(S(=O)(=O)c2cccc(Cl)c2Cl)CC1)c1ccccc1 (centres undefined)	116.8	i	0.2	-1.1	1.8	2.3
Oc1c(Br)cc(Cl)cc1C=Nc1ccc(N2CCOCC2)cc1	93.2	i	32.7	-27.8	3.1	47.7
c1ccc(Nc2nc(-c3ccccc3)ns2)cc1	58.3*	nt	-12.9	-0.6	-0.4	-12.4
Cc1nn(C)c(C(=O)Nc2ccn(Cc3c(F)c(F)cc(F)c3F)n2)c1[N+](=O)[O-]	103.2	+	4.2	0.9	0.7	-3.4
